Reference: ChEMBL document CHEMBL1135690, “Benzodiazepine receptor ligands. 7. Synthesis and pharmacological evaluation of new 3-esters of the 8-chloropyrazolo[5,1-c][1,2,4]benzotriazine 5-oxide. 3-(2-Thienylmethoxycarbonyl) derivative: an anxioselective agent in rodents” (J Med Chem, 2002)

How the values were obtained:
Mus musculus [1] = test: Anxiolytic activity in mice using light-dark box and % time spent in light was reported at 30 mg/kg peroral dose; type: functional; settings: route oral
Outline: (§1)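 Male CD-1 mice (22–24 g) given drug po in 1% carboxymethylcellulose (10 mL/kg). Each mouse placed in the centre of the lighted area facing away from the dark compartment and allowed to explore for 5 min; time spent in the illuminated side and number of transfers between compartments recorded. Tests run between 10:00 and 15:00.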

Mus musculus [2] = test: Anxiolytic activity in mice using light-dark box and % time spent in light was reported at 100 mg/kg peroral dose; type: functional; settings: route oral; outline: as §1
Mus musculus [3] = test: Percent anticonvulsant activity against pentylenetetrazole (PTZ)-induced attacks at 100 mg/kg peroral dose; type: functional; settings: route oral
Outline: (§2)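 Male CD-1 mice dosed po in 1% carboxymethylcellulose, 30 min before PTZ (90 mg/kg sc, in 0.9% saline). Occurrence of clonic generalized convulsions noted over 30 min; χ² analysis vs control mice.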

Mus musculus [4] = test: Anxiolytic activity in mice using light-dark box and no. of transfers between compartments were reported at 100 mg/kg peroral dose; type: functional; settings: route oral; outline: as §1
Mus musculus [5] = test: Anxiolytic activity in mice using light-dark box and no. of transfers between compartments were reported at 30 mg/kg peroral dose; type: functional; settings: route oral; outline: as §1
Mus musculus [6] = test: Motor coordination of mouse as number of falls in 30 sec was reported after 100 mg/kg peroral dose using rotarod test; type: functional; settings: route oral
Outline: (§3)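 Male CD-1 mice dosed po (suspension in 1% carboxymethylcellulose, 10 mL/kg). Rota rod turning at 24 rpm; falls from the rod counted over 30 s, 25 min after drug administration.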

[7] = Displacement of [3H]Ro-151788 from rat GABA-A receptor alpha-5-beta-3-gamma-2 subunits expressed in HEK293 cells; type: cell-based
Outline: (§4)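 Recombinant rat GABA-A subtypes are stably expressed in HEK293 cells grown in MEM/EBSS with 10% FCS at 37 °C. Membranes are made in 10 mM potassium phosphate pH 7.4 and resuspended with 100 mM KCl. Incubation uses 1–2 nM [3H]Ro15-1788 with compound at 10^-9–10^-5 M (≥6 concentrations), 1 h at 4 °C. […] Ki comes from Cheng–Prusoff, n=5, in triplicate.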

[8] = biological target: GABA A receptor alpha-3/beta-2/gamma-2 (Rattus norvegicus, UniProt P18508+P20236+P63138); test: Displacement of [3H]Ro-151788 from rat GABA-A receptor alpha-3-beta-2-gamma-2 subunits expressed in HEK293 cells; type: cell-based
[9] = biological target: T1, GABA-A receptor; alpha-1/beta-2/gamma-2 (Rattus norvegicus, UniProt P18508+P62813+P63138); test: (§5) Displacement of [3H]Ro-151788 from rat GABA-A receptor alpha-1-beta-2-gamma-2 subunits expressed in HEK293 cells; type: cell-based
[10] = Displacement of [3H]-Ro-15-1788 from rat GABA-A receptor alpha-2-beta-2-gamma-2 subunits expressed in HEK293 cells; type: cell-based; outline: as §4
[11] = biological target: GABA-A receptor; anion channel; parameters: species or system Bos taurus
Mus musculus [12] = test: Motor coordination of mouse as number of falls in 30 sec was reported after 30 mg/kg peroral dose using rotarod test; type: functional; settings: route oral; outline: as §3
Mus musculus [13] = test: Anxiolytic activity in mice using light-dark box and % time spent in light was reported at 10 mg/kg peroral dose; type: functional; settings: route oral; outline: as §1
Mus musculus [14] = test: Anxiolytic activity in mice using light-dark box and no. of transfers between compartments were reported at 3 mg/kg peroral dose; type: functional; settings: route oral; outline: as §1
Mus musculus [15] = test: Percent anticonvulsant activity against pentylenetetrazole (PTZ)-induced attacks at 3 mg/kg peroral dose; type: functional; settings: route oral; outline: as §2
Mus musculus [16] = test: Anxiolytic activity in mice using light-dark box and no. of transfers between compartments were reported at 10 mg/kg peroral dose; type: functional; settings: route oral; outline: as §1
Mus musculus [17] = test: Anxiolytic activity in mice using light-dark box and % time spent in light was reported at 3 mg/kg peroral dose; type: functional; settings: route oral; outline: as §1
Mus musculus [18] = test: Percent anticonvulsant activity against pentylenetetrazole (PTZ)-induced attacks at 30 mg/kg peroral dose; type: functional; settings: route oral; outline: as §2
Mus musculus [19] = test: Motor coordination of mouse as number of falls in 30 sec was reported after 10 mg/kg peroral dose using rotarod test; type: functional; settings: route oral
Outline: (§6)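 Male CD-1 mice are dosed po in 1% CMC (flumazenil ip). Falls from a rota rod turning at 24 rpm are counted over 30 s, 25 min after drug administration, and compared with vehicle-treated mice. Means ± SEM.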

Mus musculus [20] = test: Percent anticonvulsant activity against pentylenetetrazole (PTZ)-induced attacks at 10 mg/kg peroral dose; type: functional; settings: route oral; outline: as §2
Mus musculus [21] = test: Motor coordination of mouse as number of falls in 30 sec was reported after 3 mg/kg peroral dose using rotarod test; type: functional; settings: route oral; outline: as §3
Mus musculus [22] = test: Motor coordination of mouse as number of falls in […] was reported after 10 mg/kg peroral dose using rotarod test; type: functional; settings: route oral
Mus musculus [23] = test: Anticonvulsant activity electroshock induced convulsions in hind limb of mice at a dose of 30 mg/kg; type: functional, Hindlimb
Outline: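 Male CD-1 mice (22–24 g); oral dosing as suspension in 1% carboxymethylcellulose (10 mL/kg), 30 min before corneal electroshock (40 mA, 0.2 s, 50 Hz). Groups of 10–16 mice; end point tonic hind limb extension; lethality also recorded; χ² analysis vs CMC-treated mice.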

Mus musculus [24] = test: Percent anticonvulsant activity against pentylenetetrazole (PTZ)-induced attacks at 1 mg/kg peroral dose; type: functional; settings: route oral
Outline: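 Male CD-1 mice are dosed po in 1% CMC (flumazenil ip). PTZ (90 mg/kg sc, in 0.9% saline) is injected 30 min later. Clonic generalized convulsions are scored over 30 min, with % protection compared with controls by χ2 analysis.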

Mus musculus [25] = test: Anxiolytic activity in mice using light-dark box and % time spent in light was reported at 1 mg/kg peroral dose; type: functional; settings: route oral
Outline: (§7)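 Light-dark box in male CD-1 mice. Ligands are given po in 1% CMC, flumazenil ip. Each mouse is placed in the centre of the lit area facing away from the dark one and explores for 5 min. Time in the illuminated side and number of transfers between compartments are recorded. Means ± SEM.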

Mus musculus [26] = test: Motor coordination of mouse as number of falls in 30 sec was reported after 1 mg/kg peroral dose using rotarod test; type: functional; settings: route oral; outline: as §6
[27] = Anticonvulsant activity electroshock induced convulsions and % lethality obtained at dose of 30 mg/kg; type: organism-based; parameters: dose 30 mg/kg; settings: mouse, in vivo, read-out: Lethality
Outline: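 Male CD-1 mice (22–24 g), groups of 10–16, dosed po in 1% carboxymethylcellulose at 10 mL/kg. Electroshock (40 mA, 0.2 s, 50 Hz) applied to the corneas 30 min after dosing. End point is tonic hind limb extension; % protection and % lethality are recorded against vehicle-treated mice (χ2 analysis).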

[28] = biological target: T1, GABA-A receptor; alpha-1/beta-2/gamma-2; test: as §5; type: cell-based; remark: listed apart in the source
Outline: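 Membranes from HEK293 cells stably expressing recombinant rat GABA-A subtypes, homogenized in 10 mM potassium phosphate pH 7.4 and resuspended with 100 mM KCl. Incubation with 1–2 nM [3H]Ro15-1788 and test compound (10^-9–10^-5 M, at least six concentrations; DMSO ≤1%) for 1 h at 4 °C to equilibrium.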

Mus musculus [29] = test: (§8) Anxiolytic activity in mice using light-dark box and no. of transfers between compartments were reported at 1 mg/kg peroral dose; type: functional; settings: route oral; outline: as §1
Mus musculus [30] = test: Motor coordination of mouse as number of falls in 30 sec was reported after 0.3 mg/kg peroral dose using rotarod test; type: functional; settings: route oral; outline: as §6
Mus musculus [31] = test: Anxiolytic activity in mice using light-dark box and no. of transfers between compartments were reported at 0.3 mg/kg peroral dose; type: functional; settings: route oral; outline: as §7
Mus musculus [32] = test: as §8; type: functional; settings: route oral; outline: as §7; remark: listed apart in the source
[33] = Anticonvulsant activity electroshock induced convulsions and % lethality obtained at dose of 10 mg/kg; settings: mouse, in vivo
Mus musculus [34] = test: Anxiolytic activity in mice using light-dark box and no. of transfers between compartments were reported at 30 mg/kg intraperitoneal dose; type: functional
Mus musculus [35] = test: Anxiolytic activity in mice using light-dark box and no. of transfers between compartments were reported at 100 mg/kg intraperitoneal dose; type: functional
Mus musculus [36] = test: Anxiolytic activity in mice using light-dark box and % time spent in light was reported at 30 mg/kg intraperitoneal dose; type: functional
Mus musculus [37] = test: Anxiolytic activity in mice using light-dark box and % time spent in light was reported at 100 mg/kg intraperitoneal dose; type: functional
Mus musculus [38] = test: Motor coordination of mouse as number of falls in 30 sec was reported after 100 mg/kg intraperitoneal dose using rotarod test; type: functional; outline: as §6
Mus musculus [39] = test: Percent anticonvulsant activity against pentylenetetrazole (PTZ)-induced attacks at 100 mg/kg intraperitoneal dose.; type: functional
Mus musculus [40] = test: Motor coordination of mouse as number of falls in 30 sec was reported after 30 mg/kg intraperitoneal dose using rotarod test; type: functional; outline: as §6
Mus musculus [41] = test: Percent anticonvulsant activity against pentylenetetrazole (PTZ)-induced attacks at 30 mg/kg intraperitoneal dose.; type: functional

T1 sequence (P18508 whole entry): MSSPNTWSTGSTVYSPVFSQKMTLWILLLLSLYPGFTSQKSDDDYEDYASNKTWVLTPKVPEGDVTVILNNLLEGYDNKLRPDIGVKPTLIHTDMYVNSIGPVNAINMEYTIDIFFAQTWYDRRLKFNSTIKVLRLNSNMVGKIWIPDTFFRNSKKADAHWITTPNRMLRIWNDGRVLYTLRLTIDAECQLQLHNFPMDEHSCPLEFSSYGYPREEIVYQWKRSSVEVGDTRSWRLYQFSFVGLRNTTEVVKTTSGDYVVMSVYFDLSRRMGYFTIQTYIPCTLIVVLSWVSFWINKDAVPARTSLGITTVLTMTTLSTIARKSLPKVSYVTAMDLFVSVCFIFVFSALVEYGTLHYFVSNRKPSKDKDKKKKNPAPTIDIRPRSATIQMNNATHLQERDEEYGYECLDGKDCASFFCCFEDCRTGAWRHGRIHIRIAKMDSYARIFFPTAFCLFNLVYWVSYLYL
T1 sequence (P62813 whole entry): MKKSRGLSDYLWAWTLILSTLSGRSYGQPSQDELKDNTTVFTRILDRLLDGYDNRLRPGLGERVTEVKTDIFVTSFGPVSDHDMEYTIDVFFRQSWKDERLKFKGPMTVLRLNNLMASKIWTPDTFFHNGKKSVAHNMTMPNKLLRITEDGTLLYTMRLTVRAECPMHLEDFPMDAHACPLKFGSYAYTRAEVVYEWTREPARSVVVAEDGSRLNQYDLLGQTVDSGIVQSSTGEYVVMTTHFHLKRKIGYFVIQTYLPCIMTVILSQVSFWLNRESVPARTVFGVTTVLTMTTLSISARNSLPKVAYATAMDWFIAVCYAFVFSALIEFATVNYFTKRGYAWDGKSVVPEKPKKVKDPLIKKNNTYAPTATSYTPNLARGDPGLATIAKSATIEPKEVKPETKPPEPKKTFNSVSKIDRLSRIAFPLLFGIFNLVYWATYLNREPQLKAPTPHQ
T1 sequence (P63138 whole entry): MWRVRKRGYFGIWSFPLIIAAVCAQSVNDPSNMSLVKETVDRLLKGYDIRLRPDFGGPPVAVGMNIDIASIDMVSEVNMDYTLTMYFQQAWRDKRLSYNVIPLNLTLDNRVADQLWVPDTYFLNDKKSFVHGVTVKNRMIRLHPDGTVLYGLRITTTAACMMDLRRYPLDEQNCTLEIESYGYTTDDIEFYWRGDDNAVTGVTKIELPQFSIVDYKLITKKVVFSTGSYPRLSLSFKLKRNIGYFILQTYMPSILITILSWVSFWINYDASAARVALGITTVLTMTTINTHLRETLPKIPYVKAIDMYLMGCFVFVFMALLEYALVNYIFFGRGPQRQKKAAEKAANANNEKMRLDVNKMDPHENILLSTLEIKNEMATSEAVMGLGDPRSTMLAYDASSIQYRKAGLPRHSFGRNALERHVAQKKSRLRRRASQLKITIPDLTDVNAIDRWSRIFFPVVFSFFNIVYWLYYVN
Sequence of GABA A receptor alpha-3/beta-2/gamma-2 (P18508 whole entry): as the sequence (P18508 whole entry) above
Sequence of GABA A receptor alpha-3/beta-2/gamma-2 (P20236 whole entry): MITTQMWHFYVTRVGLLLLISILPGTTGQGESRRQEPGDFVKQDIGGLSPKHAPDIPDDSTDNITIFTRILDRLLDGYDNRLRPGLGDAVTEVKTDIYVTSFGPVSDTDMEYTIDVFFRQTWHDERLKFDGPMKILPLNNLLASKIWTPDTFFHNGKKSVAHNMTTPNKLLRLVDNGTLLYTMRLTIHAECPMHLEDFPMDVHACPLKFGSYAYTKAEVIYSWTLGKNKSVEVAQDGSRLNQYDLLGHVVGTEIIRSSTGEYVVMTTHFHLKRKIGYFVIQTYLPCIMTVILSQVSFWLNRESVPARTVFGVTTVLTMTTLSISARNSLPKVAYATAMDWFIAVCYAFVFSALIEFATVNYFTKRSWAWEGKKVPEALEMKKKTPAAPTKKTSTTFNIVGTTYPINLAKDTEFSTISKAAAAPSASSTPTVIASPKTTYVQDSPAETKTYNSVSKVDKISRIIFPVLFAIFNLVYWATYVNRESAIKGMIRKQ
Sequence of GABA A receptor alpha-3/beta-2/gamma-2 (P63138 whole entry): as the sequence (P63138 whole entry) above

Structure (SMILES) | Activity (Mus musculus [1]) [%] | Activity (Mus musculus [2]) [%] | Activity (Mus musculus [3]) [%] | No. of transfers (Mus musculus [4]) | No. of transfers (Mus musculus [5]) | No. of falls (Mus musculus [6]) | Ki [7] [nM] | Ki [10] [nM] | Ki [11] [nM] | No. of falls (Mus musculus [12]) | Activity (Mus musculus [13]) [%] | No. of transfers (Mus musculus [14]) | Activity (Mus musculus [15]) [%] | No. of transfers (Mus musculus [16]) | Activity (Mus musculus [17]) [%] | Activity (Mus musculus [18]) [%] | No. of falls (Mus musculus [19]) | Activity (Mus musculus [20]) [%] | No. of falls (Mus musculus [21]) | other results
CCOC(=O)c1ncn2c1CN(C)C(=O)c1cc(F)ccc1-2.CN1C(=O)CN=C(c2ccccc2)c2cc(Cl)ccc21 | 154.8 | 107 | 20 | 15.6 | 23 | 0.4 |  |  |  |  |  |  |  |  |  |  |  |  |  | 
[O-][n+]1nc2c(-c3ccsc3)cnn2c2cc(Cl)ccc21 |  |  |  |  |  |  | 18 | 12 |  |  |  |  |  |  |  |  |  |  |  | Ki [8]: 33 nM; Ki [9]: 4.1 nM
O=C(OCc1ccsc1)c1cnn2c1n[n+]([O-])c1ccc(Cl)cc12 |  |  |  |  |  |  |  |  | 13.3 | 0.27 | 91.84 | 15.7 | 30 | 16 | 110.3 | 9 | 0.36 | 18.2 | 0.2 | 
O=C(OCc1ccco1)c1cnn2c1n[n+]([O-])c1ccc(Cl)cc12 | 125.02 | 96.16 | 27.3 | 14 | 18.6 | 0.45 |  |  | 24.4 | 0.08 | 96.8 |  |  | 15.71 |  | 7.7 |  | 27.3 |  | No. of falls (Mus musculus [22]): 0.27
O=C(OCc1cccs1)c1cnn2c1n[n+]([O-])c1ccc(Cl)cc12 | 144.3 | 157.1 | 20 | 14.6 | 20.5 | 0 | 8.6 | 26 | 6.8 | 0.1 | 155.1 | 15.6 | 0 | 16.6 | 170.8 | 40 | 0.15 | 15.38 | 0.1 | Activity (Mus musculus [23]): 0%; Activity (Mus musculus [24]): 20%; Activity (Mus musculus [25]): 12.89%; No. of falls (Mus musculus [26]): 0.1; mortality [27]: 40%; Ki [28]: 3 nM; Ki [8]: 12 nM; No. of transfers (Mus musculus [29]): 21.1
CN1C(=O)CN=C(c2ccccc2)c2cc(Cl)ccc21 [DIAZEPAM] |  |  |  |  |  |  | 9.8 | 7.8 |  |  |  | 16.5 | 100 |  | 243.2 |  |  |  | 1.6 | Activity (Mus musculus [24]): 93.8%; Activity (Mus musculus [25]): 159.3%; No. of falls (Mus musculus [26]): 0.78; No. of falls (Mus musculus [30]): 0.39; No. of transfers (Mus musculus [31]): 22; No. of transfers (Mus musculus [32]): 23.2; mortality [33]: 0%
CCOC(=O)c1ncn2c1CN(C)C(=O)c1cc(F)ccc1-2 [FLUMAZENIL] |  |  |  |  |  |  |  |  |  |  |  |  |  |  |  |  |  |  |  | No. of transfers (Mus musculus [34]): 11.8; No. of transfers (Mus musculus [35]): 15.2; Activity (Mus musculus [36]): 90.36%; Activity (Mus musculus [37]): 119%; No. of falls (Mus musculus [38]): 0.4; Activity (Mus musculus [39]): 5.3%; No. of falls (Mus musculus [40]): 0.33; Activity (Mus musculus [41]): 11.1%
O=C(OCc1ccoc1)c1cnn2c1n[n+]([O-])c1ccc(Cl)cc12 | 132.27 | 127.18 | 36.4 | 19.7 | 20.4 | 0.18 |  |  | 11.4 | 0.1 | 118.95 |  | 0 | 16.57 |  | 30 | 0.2 | 20 | 0.14 | 
Cc1ccc(-c2nc3ccc(C)cn3c2CC(=O)N(C)C)cc1 [ZOLPIDEM] |  |  |  |  |  |  | > 1000 |  |  |  |  |  |  |  |  |  |  |  |  | 
